# ChEMBL document CHEMBL3797182, “In vitro evaluation of imidazo[4,5-c]quinolin-2-ones as gametocytocidal antimalarial agents” (Bioorg Med Chem Lett, 2016)
# What was measured:
# Plasmodium falciparum [1] = assay: Antimalarial activity against chloroquine-sensitive asexual blood stage of Plasmodium falciparum 3D7 infected in RBC after 72 hrs by SYBR Green assay; assay type: functional, organism-based; conditions: 3D7, 72 h
# Outline: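 Asexual blood-stage P. falciparum 3D7 (chloroquine-sensitive) parasites. 1536-well format, 11-point dose-response, duplicate tests. Torin 2 served as positive control and DMSO as negative control.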
# Plasmodium falciparum [2] = assay: Gametocytocidal activity against chloroquine-sensitive late gametocytic stage (III to V) of Plasmodium falciparum 3D7 after 72 hrs by Alamar Blue assay; assay type: functional, organism-based; conditions: 3D7, 72 h
# Outline: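 Late-stage (III–V) P. falciparum 3D7 gametocytes. AlamarBlue redox indicator reads cytosolic metabolic activity as a measure of gametocyte viability. 1536-well format, 11-point dose-response, duplicates. Torin 2 positive control, DMSO negative control.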
# HepG2 = assay: Cytotoxicity against human HepG2 cells assessed as cell viability after 24 hrs; assay type: cell-based; conditions: HepG2, 24 h
# Outline: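 HepG2 cell viability as general cytotoxicity. 1536-well, 11-point dose-response in duplicate, top concentration 46 μM. Torin 2 positive control, DMSO negative control.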
# Plasmodium falciparum [3] = assay: Selectivity ratio of IC50 for chloroquine-sensitive late gametocytic stage (III to V) of Plasmodium falciparum 3D7 to IC50 for chloroquine-sensitive asexual blood stage of Plasmodium falciparum 3D7; assay type: functional
SMILES,IC50 (Plasmodium falciparum [1]) [nM],IC50 (Plasmodium falciparum [2]) [nM],IC50 (HepG2) [nM],Ratio IC50 (Plasmodium falciparum [3])
Cn1c(=O)n(-c2cccc(C(F)(F)F)c2)c2c3cc(-c4cnc5ccccc5c4)ccc3ncc21,5780,5270,31600,–
Cn1c(=O)n(-c2cccc(C(F)(F)F)c2)c2c3cc(-c4ccc5[nH]cnc5c4)ccc3ncc21,65,157,2630,–
COc1cccc(-n2c(=O)n(C)c3cnc4ccc(-c5ccc(N)nc5)cc4c32)c1,88,126,2530,–
Cn1c(=O)n(-c2ccccc2)c2c3cc(-c4ccc(N)nc4)ccc3ncc21,69,219,6540,–
O=c1[nH]c2cnc3ccc(-c4cnc5ccccc5c4)cc3c2n1-c1cccc(C(F)(F)F)c1,15400,2350,> 45000,–
Cn1c(=O)n(-c2cccc(C(F)(F)F)c2)c2c3cc(-c4ccc(N)nc4)ccc3ncc21,7,28,2600,4
Cn1c(=O)n(-c2ccc(C(F)(F)F)cc2)c2c3cc(-c4ccc(N)nc4)ccc3ncc21,104,237,> 45000,–
O=c1[nH]c2cnc3ccc(-c4ccc(F)cc4)cc3c2n1-c1cccc(C(F)(F)F)c1,1570,1830,> 45000,1
Cc1ccc(-c2ccc3ncc4[nH]c(=O)n(-c5cccc(C(F)(F)F)c5)c4c3c2)cn1,180,320,> 45000,–
Cn1c(=O)n(-c2cccc(C(F)(F)F)c2)c2c3cc(-c4ccccc4)ccc3ncc21,442,4710,> 45000,10.7
Cn1c(=O)n(-c2cccc(C(F)(F)F)c2)c2c3cc(-c4cccc(C#N)c4)ccc3ncc21,184,2160,> 45000,11.7
Cn1c(=O)n(C2CCCCC2)c2c3cc(-c4ccc(N)nc4)ccc3ncc21,832,1880,3840,–
Cn1c(=O)n(-c2cccc(C(F)(F)F)c2)c2c3cc(-c4ccc(N)cc4)ccc3ncc21,86,87,5530,1
Nc1ccc(-c2ccc3ncc4[nH]c(=O)n(-c5ccc(C(F)(F)F)cc5)c4c3c2)cn1,530,576,> 45000,–
Nc1cccc(-c2ccc3ncc4[nH]c(=O)n(-c5cccc(C(F)(F)F)c5)c4c3c2)c1,275,637,6170,1
Cc1ccc(-c2ccc3ncc4[nH]c(=O)n(-c5cccc(C(F)(F)F)c5)c4c3c2)cc1,5190,7050,> 45000,1
CCn1c(=O)n(-c2cccc(C(F)(F)F)c2)c2c3cc(-c4ccc(N)nc4)ccc3ncc21,183,205,3680,–
COc1ccc(-n2c(=O)n(C)c3cnc4ccc(-c5ccc(N)nc5)cc4c32)cc1,47,148,2340,–
O=c1[nH]c2cnc3ccc(-c4cccnc4)cc3c2n1-c1cccc(C(F)(F)F)c1,2820,11400,2250,–
CC(=O)Nc1ccc(-c2ccc3ncc4c(c3c2)n(-c2cccc(C(F)(F)F)c2)c(=O)n4C)cn1,25,42,3980,–
Cn1c(=O)n(-c2cccc(C(F)(F)F)c2)c2c3cc(-c4ccc(S(C)(=O)=O)cc4)ccc3ncc21,578,855,> 45000,1
N#Cc1ccc(-n2c(=O)[nH]c3cnc4ccc(-c5ccc(N)nc5)cc4c32)cc1,386,482,> 45000,–
Cn1c(=O)n(-c2cccc(C(F)(F)F)c2)c2c3cc(-c4ccc(O)nc4)ccc3ncc21,158,294,23500,–
Cn1c(=O)n(-c2cccc(C(F)(F)F)c2)c2c3cc(-c4ccc(F)cc4)ccc3ncc21,3180,5590,> 45000,1
NC(=O)c1ccc(-c2ccc3ncc4[nH]c(=O)n(-c5cccc(C(F)(F)F)c5)c4c3c2)cc1,109,294,> 45000,1
Nc1ncc(-c2ccc3ncc4[nH]c(=O)n(-c5cccc(C(F)(F)F)c5)c4c3c2)cn1,213,450,2540,–
NS(=O)(=O)c1ccc(-c2ccc3ncc4[nH]c(=O)n(-c5cccc(C(F)(F)F)c5)c4c3c2)cc1,948,2330,> 45000,1
Cn1c(=O)n(-c2cccc(C(F)(F)F)c2)c2c3cc(-c4cccc(N)c4)ccc3ncc21,77,145,13900,1
